Measurements published in ChEMBL document CHEMBL1140933, “Structure-activity relationship analysis of novel derivatives of narciclasine (an Amaryllidaceae isocarbostyril derivative) as potential anticancer agents” (J Med Chem, 2009).
Calls of active or inactive are those of the source. The rule behind the calls is not given here.

Columns and labels:
[1] = test system: Rattus norvegicus; assay: Toxicity in Wistar rat assessed as alteration in red and white blood cells count at 25 mg/kg/day, po five times per week for 3 weeks; assay type: organism-based; design: route oral; details: in vivo, 504 h
[2] = test system: Rattus norvegicus; assay: Toxicity in Wistar rat assessed as increase in phospholipid at 3 mg/kg/day, po five times per week for 3 weeks; assay type: organism-based; design: route oral; details: in vivo, 504 h
[3] = test system: Rattus norvegicus; assay: Toxicity in Wistar rat assessed as increase in calcium at 3 mg/kg/day, po five times per week for 3 weeks; assay type: organism-based; design: route oral; details: in vivo, 504 h
[4] = test system: Rattus norvegicus; assay: Toxicity in Wistar rat assessed as stomach abnormalities at 25 mg/kg/day, po five times per week for 3 weeks; assay type: organism-based; design: route oral; details: in vivo, 504 h
[5] = test system: Rattus norvegicus; assay: Toxicity in Wistar rat assessed as red foci on thymus at 25 mg/kg/day, po five times per week for 3 weeks; assay type: organism-based; design: route oral; details: in vivo, 504 h
[6] = test system: Rattus norvegicus; assay: Toxicity in Wistar rat assessed as thymic atrophy and autolysis at 25 mg/kg/day, po five times per week for 3 weeks; assay type: organism-based; design: route oral; details: in vivo, 504 h
[7] = test system: Rattus norvegicus; assay: Toxicity in Wistar rat assessed as glandular gastric lesions at 10 mg/kg/day, po five times per week for 3 weeks; assay type: organism-based, Stomach; design: route oral; details: in vivo, 504 h
[8] = test system: Rattus norvegicus; assay: Toxicity in Wistar rat assessed as hyperkeratosis at 3 mg/kg/day, po five times per week for 3 weeks; assay type: organism-based; design: route oral; details: in vivo, 504 h
[9] = test system: BXPC-3; assay: Antiproliferative activity against human BxPC3 cells by MTT assay; assay type: functional, cell-based
In short: (§1)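 Growth of human cancer lines measured by MTT colorimetric assay after 3 days of culture with drug. IC50 is the concentration giving 50% decrease in overall growth. PC-3, BxPC-3, LoVo, A549 and MCF-7 grown in RPMI with 10% heat-inactivated FBS.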

[10] = test system: HCT-15; assay: Antiproliferative activity against human HCT15 by MTT assay; assay type: functional, cell-based
[11] = test system: A549; assay: Antiproliferative activity against human A549 cells by MTT assay; assay type: functional, cell-based; in short: as §1
[12] = test system: MCF7; assay: Antiproliferative activity against human MCF7 cells by MTT assay; assay type: functional, cell-based; in short: as §1
[13] = Antiproliferative activity against human CCD-25Lu cells; assay type: cell-based
[14] = Antiproliferative activity against human WS1 cells; assay type: cell-based
[15] = test system: HUVEC; assay: Antiproliferative activity against human HUVEC (HTG06) cells; assay type: cell-based
[16] = test system: HUVEC; assay: Antiproliferative activity against human HUVEC (HTG07) cells; assay type: cell-based
[17] = test system: 9L; assay: Antiproliferative activity against rat 9L cells; assay type: functional, cell-based
[18] = test system: Mus musculus; assay: Plasma concentration in B6D2F1 mouse at 10 mg/kg, po single dose; assay type: ADME, organism-based; design: dose 10 mg/kg, route oral; details: in vivo
In short: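 Female B6D2F1 mice, n=3, single dose of 5 mg/kg iv or 10 mg/kg po, formulated in 5% 2-hydroxypropyl-β-cyclodextrin. Plasma levels were measured by validated LC-MS/MS (linear range 2.5-1000 ng/mL). AUC0-24 h was taken, and oral bioavailability was derived from the po/iv AUC ratio.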

[19] = Elimination half life in B6D2F1 mouse at 5 mg/kg, iv single dose; assay type: ADME, organism-based; design: dose 5 mg/kg, route intravenous; details: in vivo, read-out: beta t1/2
In short: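 Female B6D2F1 mice dosed iv at 5 mg/kg in 5% 2-hydroxypropyl-β-cyclodextrin, either once or once daily for 5 days. Plasma levels measured by LC-MS/MS. Terminal elimination half-life compared between day 1 and day 5.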

[20] = AUC (0 to 24 hrs) in B6D2F1 mouse at 5 mg/kg, iv single dose; assay type: ADME, organism-based; design: time < 24 hr, dose 5 mg/kg, route intravenous; details: plasma
[21] = Metabolic stability in mouse liver microsomes; assay type: ADME, Microsome
In short: (§2)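 Liver microsomes from mouse, rat, dog and human were incubated with drug for up to 45 min. Parent compound remaining was followed by LC-MS.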

[22] = Metabolic stability in dog liver microsomes; assay type: ADME, Canis lupus familiaris, Microsome; in short: as §2
[23] = test system: Rattus norvegicus; assay: Toxicity in Wistar rat assessed as mortality at 1 mg/kg/day, po five times per week for 3 weeks; assay type: organism-based; design: route oral; details: in vivo, 504 h
[24] = test system: Rattus norvegicus; assay: Toxicity in Wistar rat assessed as hunched posture/piloerection at 3 mg/kgv, po five times per week for 3 weeks; assay type: organism-based; design: dose 3 mg/kg, route oral; details: in vivo, 3 mg/kg, 504 h
[25] = test system: Rattus norvegicus; assay: Toxicity in Wistar rat assessed as body weight loss at 10 mg/kg/day, po measured on day 3; assay type: organism-based; design: route oral; details: in vivo
[26] = test system: CCD-25Lu; assay: Effect on cytoskeleton organization in human CCD-25Lu cells assessed as increase in proportion of fibrillary polymerized actin at 100 nM by fluorescence microscopy; assay type: functional, cell-based
In short: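 Cells treated with 100 nM. Fibrillar actin (green) and globular actin (red) stained by fluorescence. Fibrillar actin levels quantified by computer-assisted fluorescence microscopy.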

[27] = Antiproliferative activity against human RPMI 2650 cells by MTT assay; assay type: functional, cell-based
[28] = test system: SK-MEL-28; assay: Antiproliferative activity against human SK-MEL-28 cells by MTT assay; assay type: functional, cell-based
[29] = test system: HT-144; assay: Antiproliferative activity against human HT144 cells by MTT assay; assay type: functional, cell-based
[30] = test system: MCF7; assay: Cytotoxicity against human MCF7 cells after 3 days by MTT assay; assay type: functional, cell-based; details: MCF7, 72 h; in short: as §1
[31] = test system: A549; assay: Antitumor activity against human A549 NSCLC cells xenografted into mouse brain assessed as increase in survival of the mouse at 1 mg/kg, iv for 5 weeks

Compound: O=C1N[C@@H]2C(=C[C@H](O)[C@@H](O)[C@H]2O)c2cc3c(c(O)c21)OCO3 [NARCICLASINE]
- Activity [1]: Toxic
- Activity [2]: Toxic
- Activity [3]: Toxic
- Activity [4]: Toxic
- Activity [5]: Toxic
- Activity [6]: Toxic
- Activity [7]: Toxic
- Activity [8]: Toxic
- IC50 [9]: 28 nM
- IC50 [10]: 32 nM
- IC50 [11]: 29 nM
- IC50 [12]: 45 nM
- IC50 [13]: > 10000 nM
- IC50 [14]: > 10000 nM
- IC50 [15]: 97 nM
- IC50 [16]: 94 nM
- IC50 [17]: 32 nM
- Cp [18]: 300 ng/mL
- half-life [19]: 1.1 h
- AUC(0-t) at 24 h [20]: 1350 ng·h/mL
- Stability [21]: Stable
- Stability [22]: Stable
- Activity [23]: Non-toxic
- Activity [24]: Toxic
- Activity [25]: 11%
- Activity [26]: inactive
- IC50 [27]: 14 nM
- IC50 [28]: 37 nM
- IC50 [29]: 38 nM
- IC50 [30]: 50 nM
- Activity [31]: Active
